{"source": "ChEMBL document CHEMBL1155047", "about": "“Isolation, structure, and antibacterial activity of phaeosphenone from a Phaeosphaeria sp. discovered by antisense strategy” (J Nat Prod, 2008)", "key": {"Staphylococcus aureus [1]": {"system": "Staphylococcus aureus", "experiment": "Inhibition of Staphylococcus aureus RNA synthesis", "format": "functional, organism-based", "in_short": "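Mid-log S. aureus (A600 0.5–0.6) is exposed to increasing compound concentrations for 20 min at 37 °C with 1 µCi/mL 5,6-[3H]uracil. The reaction is stopped with 10% trichloroacetic acid, and cells are collected on glass-fibre filters. Incorporated label is counted by scintillation.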"}, "Escherichia coli": {"system": "Escherichia coli", "experiment": "Antimicrobial activity against wild type Escherichia coli MB2884", "format": "functional", "in_short": "(§1)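 Broth microdilution under NCCLS guidelines, with 2-fold serial compound dilutions. Cells are incubated at 37 °C for 20 h. MIC is the lowest concentration that prevents visible growth. The concentration giving 80% growth inhibition is also reported.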"}, "Enterococcus faecalis": {"system": "Enterococcus faecalis", "experiment": "Antimicrobial activity against vancomycin-sensitive and macrolide-resistant Enterococcus faecalis CL8516", "format": "functional", "in_short": "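Broth microdilution MIC under NCCLS guidelines in cation-adjusted Mueller Hinton broth unless stated otherwise; inoculum 10^5 CFU/mL; 2-fold serial compound dilutions in growth medium; 37 °C for 20 h. MIC read as lowest concentration preventing visible growth; a value for 80% growth inhibition also reported.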"}, "Staphylococcus aureus [2]": {"system": "Staphylococcus aureus", "experiment": "Antimicrobial activity against methicillin-sensitive Staphylococcus aureus MB2865 in presence of human serum", "format": "functional"}, "Streptococcus pneumoniae [3]": {"system": "Streptococcus pneumoniae", "experiment": "Antimicrobial activity against penicillin, quinoline and macrolide-sensitive Streptococcus pneumoniae CL2883 in isosensitet medium", "format": "functional", "in_short": "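Pneumococcal broth MIC run in Isosensitest medium with 2-fold serial compound dilutions, 37 °C for 20 h. The reading is the lowest concentration with no visible growth.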"}, "Staphylococcus aureus [4]": {"system": "Staphylococcus aureus", "experiment": "Antimicrobial activity against methicillin-sensitive Staphylococcus aureus ATCC 29213", "format": "functional", "in_short": "as §1"}, "Staphylococcus aureus [5]": {"system": "Staphylococcus aureus", "experiment": "Antimicrobial activity against Staphylococcus aureus RN450 assessed as zone size at 31.25 ug/ml by two-plate differential sensitivity assay", "format": "functional, organism-based", "in_short": "(§2)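 The S. aureus RN450 strains carry plasmid S1-782B, either with rpsD antisense RNA or with empty vector (control). Overnight cultures are grown in Miller's LB with 34 µg/mL chloramphenicol at 37 °C, 220 rpm, for 18–20 h. They are seeded 1:1000 of OD 3.0 into LB agar with 0.2% glucose and 15 µg/mL chloramphenicol; 12 mM xylose is added for the antisense strain only. Samples go into wells at 2-fold dilutions from 500 to 31.25 µg/mL. Zones are read after 18 h at 37 °C.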"}, "Streptococcus pneumoniae [6]": {"system": "Streptococcus pneumoniae", "experiment": "Antimicrobial activity against penicillin, quinoline and macrolide-sensitive Streptococcus pneumoniae CL2883 in CAMHB and 2.5 % lysed horse serum medium", "format": "functional", "conditions": "in the assay text read “lysed horse blood” for “lysed horse serum”", "in_short": "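Broth MIC with 2-fold serial dilution in cation-adjusted Mueller Hinton broth plus 2.5% lysed horse blood, incubated 20 h at 37 °C, NCCLS guidelines. Endpoint is no visible growth.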"}, "Bacillus subtilis": {"system": "Bacillus subtilis", "experiment": "Antimicrobial activity against wild type Bacillus subtilis MB964", "format": "functional", "in_short": "as §1"}, "Staphylococcus aureus [7]": {"system": "Staphylococcus aureus", "experiment": "Antimicrobial activity against methicillin-sensitive Staphylococcus aureus MB2865", "format": "functional", "in_short": "as §1"}, "Staphylococcus aureus [8]": {"system": "Staphylococcus aureus", "experiment": "Antimicrobial activity against Staphylococcus aureus RN450 carrying plasmid S1-782B bearing antisense […] RNA assessed as zone size at 31.25 ug/ml by two-plate differential sensitivity assay", "format": "functional", "conditions": "read-out: IZ", "in_short": "as §2"}, "Candida albicans": {"system": "Candida albicans", "experiment": "Antimicrobial activity against wild type Candida albicans MY1055", "format": "functional", "in_short": "as §1"}, "Staphylococcus aureus [9]": {"system": "Staphylococcus aureus", "experiment": "Antimicrobial activity against Staphylococcus aureus RN450 assessed as zone size at 500 ug/ml by two-plate differential sensitivity assay", "format": "functional", "conditions": "read-out: IZ", "in_short": "as §2"}, "Staphylococcus aureus [10]": {"system": "Staphylococcus aureus", "experiment": "Antimicrobial activity against Staphylococcus aureus RN450 carrying plasmid S1-782B bearing antisense […] RNA assessed as zone size at 500 ug/ml by two-plate differential sensitivity assay", "format": "functional", "conditions": "read-out: IZ", "in_short": "as §2"}, "Haemophilus influenzae": {"system": "Haemophilus influenzae", "experiment": "Antimicrobial activity against ampicillin, quinoline and macrolide-sensitive Haemophilus influenzae MB4572", "format": "functional", "in_short": "as §1"}}, "note": "Activity calls are given as the source filed them. The rule behind the calls is not given here.", "data": [{"molecule": "Cc1cc(O)c2c(c1)C(=O)C1=C(C2=O)[C@@H](O)[C@@H](O)[C@@H](O)C1", "note": "[PLEOSPORONE]", "values": [{"measurement": "IC50", "setting": "Staphylococcus aureus [1]", "result": 6, "unit": "µg/mL"}]}, {"molecule": "Cc1cc(O)c2c(c1)C(=O)c1c(cc(C)c([C@H]3C[C@@H](O)C4=C(C(=O)C5=C(C4=O)[C@@H](O)CC[C@@H]5O)[C@H]3O)c1O)C2=O", "note": "[PHAEOSPHENONE]", "values": [{"measurement": "MIC", "setting": "Escherichia coli", "result": "> 64", "unit": "µg/mL"}, {"measurement": "MIC", "setting": "Enterococcus faecalis", "result": 64, "unit": "µg/mL"}, {"measurement": "MIC", "setting": "Staphylococcus aureus [2]", "result": "> 64", "unit": "µg/mL"}, {"measurement": "MIC", "setting": "Streptococcus pneumoniae [3]", "result": 8, "unit": "µg/mL"}, {"measurement": "MIC", "setting": "Staphylococcus aureus [4]", "result": 32, "unit": "µg/mL"}, {"measurement": "MIC80", "setting": "Staphylococcus aureus [4]", "result": 16, "unit": "µg/mL"}, {"measurement": "Activity", "setting": "Staphylococcus aureus [5]", "result": "inactive"}, {"measurement": "MIC", "setting": "Streptococcus pneumoniae [6]", "result": 64, "unit": "µg/mL"}, {"measurement": "MIC", "setting": "Bacillus subtilis", "result": 16, "unit": "µg/mL"}, {"measurement": "MIC", "setting": "Staphylococcus aureus [7]", "result": 64, "unit": "µg/mL"}, {"measurement": "MIC80", "setting": "Staphylococcus aureus [7]", "result": 32, "unit": "µg/mL"}, {"measurement": "zone of inhibition at 31.25 µg/mL", "setting": "Staphylococcus aureus [8]", "result": 7, "unit": "mm"}, {"measurement": "MIC", "setting": "Candida albicans", "result": 8, "unit": "µg/mL"}, {"measurement": "zone of inhibition at 500 µg/mL", "setting": "Staphylococcus aureus [9]", "result": 11.8, "unit": "mm"}, {"measurement": "zone of inhibition at 500 µg/mL", "setting": "Staphylococcus aureus [10]", "result": 16, "unit": "mm"}, {"measurement": "MIC", "setting": "Haemophilus influenzae", "result": "> 64", "unit": "µg/mL"}]}]}
